Activity and ED50 data for seven compounds are collected here from ChEMBL document CHEMBL3271990, “Ergot alkaloids. New ergolines as selective dopaminergic stimulants” (1978).

The term ED50 denotes the dose at which the effect has come halfway, by size or by number of responders. A higher ED50 goes with weaker potency.

Assay [1] relates to Rattus norvegicus. Nature of the assay: Induction of stereotypy in OFA rat at 30 mg/kg, ip measured every 30 mins for 2 hrs followed by every 60 mins for 7 hrs. More on the design: dose 30 mg/kg. The assay is classed as functional, organism-based. Put shortly: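 Male OFA rats (180-250 g), each in its own cylinder with a wire-netting floor, acclimatized 30 min, then dosed. Observed every 30 min for 2 h, then every 60 min up to 7 h total. Six rats per dose. Sniffing, licking and biting scored with the Costall et al. system and summed as total activity per rat over 0-7 h.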

In assay [2] the test system is Rattus norvegicus. Nature of the assay: Inhibition of serum prolactin in sc dosed rat after 4 hrs by RIA. The assay is classed as functional. Put shortly: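 Serum prolactin measured by RIA 4 h after sc dosing, expressed as NIH-RP. ED50 calculated from dose-response relationships.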
Assay [3] has as its system Rattus norvegicus. Nature of the assay: Inhibition of ovum implantation in sc dosed inseminated rat. Format: functional. Put shortly: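 Inseminated rats dosed sc. ED value for inhibition of ovum implantation.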
For assay [4], the system named is Rattus norvegicus. Nature of the assay: Induction of turning toward intact side in OFA rat model with 6-OH-DA-induced unilateral degeneration of nigrostriatal tract at 1 mg/kg, ip. Further details: dose 1 mg/kg. Format: functional, organism-based.
Assay [5] relates to Rattus norvegicus. Nature of the assay: Induction of stereotypy in OFA rat at 10 mg/kg, sc measured every 30 mins for 2 hrs followed by every 60 mins for 7 hrs. Format: functional, organism-based. More on the design: dose 10 mg/kg. Put shortly:
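Male OFA rats (180-250 g), housed singly in cylinders with wire-netting floor, acclimatized 30 min before dosing. Behaviour observed every 30 min for 2 h, then every 60 min up to 7 h total. Stereotypy (sniffing, licking, biting) scored on Costall et al. scale; total score per rat over 0-7 h. Six rats per dose.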

Activity calls are given as the source filed them. The rule behind the calls is not given here.

For the compound `CC(C)C[C@H]1C(=O)N2CCC[C@H]2[C@]2(O)O[C@](NC(=O)[C@@H]3C=C4c5cccc6[nH]c(Br)c(c56)C[C@H]4N(C)C3)(C(C)C)C(=O)N12` [BROMOCRIPTINE], the result in the assay with Rattus norvegicus [1] was Active. The ED50 in the assay with Rattus norvegicus [2] was 0.007 mg/kg; in the assay on Rattus norvegicus [3] it was 0.75 mg/kg.

Regarding `CN1C[C@H](CC#N)C[C@@H]2c3cccc4[nH]c(Cl)c(c34)C[C@H]21` [LERGOTRILE], the outcome in the assay with Rattus norvegicus [4] and with Rattus norvegicus [1] was Active. Besides, the ED50 in the assay on Rattus norvegicus [2] stood at 0.08 mg/kg; in the assay on Rattus norvegicus [3], 2 mg/kg.

Turning to `CN1C[C@H](CSc2ccccn2)C=C2c3cccc4[nH]cc(c34)C[C@H]21` [TIOMERGINE], the outcome with Rattus norvegicus [4] was Active. The 50% effective dose (ED50) stood at 1.47 mg/kg with Rattus norvegicus [2] and 11.5 mg/kg in the assay with Rattus norvegicus [3].

For the compound `CN1CCc2cccc3c2[C@H]1Cc1ccc(O)c(O)c1-3`, the outcome in the assay on Rattus norvegicus [5] was Active.

Take `CN1C[C@H](CC#N)C[C@@H]2c3cccc4[nH]cc(c34)C[C@H]21`: the result with Rattus norvegicus [4] was Active. Also, the ED50 was 0.06 mg/kg in the assay on Rattus norvegicus [2] and 1 mg/kg in the assay with Rattus norvegicus [3].

`CN1C[C@@H](CC#N)C[C@H]2c3cccc4[nH]cc(c34)C[C@H]21`: the result with Rattus norvegicus [4] and in the assay on Rattus norvegicus [1] was Active.

As for `CN1C[C@@H](CC#N)C[C@@H]2c3cccc4[nH]cc(c34)C[C@H]21` [DELERGOTRILE], the result in the assay with Rattus norvegicus [4] and in the assay with Rattus norvegicus [1] was Active. Besides, the ED50 in the assay on Rattus norvegicus [2] was 0.06 mg/kg; with Rattus norvegicus [3] it was 3 mg/kg.
